This passage reports IC50, LDL oxidation and CBF increasing activity results from ChEMBL document CHEMBL1132344, “Novel calcium antagonists with both calcium overload inhibition and antioxidant activity. 2. Structure-activity relationships of thiazolidinone derivatives” (J Med Chem, 1999).

For experiment [1], the species on record is Rattus norvegicus. Kind of experiment: Compound was tested in vitro for [Ca2+] antagonistic activity in K+-depolarized isolated rat aorta. The class given is functional. The method in brief:
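Thoracic aorta rings (2–3 mm) from male Sprague–Dawley rats (350–550 g), isometric tension in Krebs–Henseleit pH 7.4, 37 °C, 95% O2/5% CO2, 2 g resting tension. After a priming 30 mM K+ contraction and washout, second 30 mM K+ contraction; compound added cumulatively in half-log steps. IC50 = concentration relaxing contraction to 50%; mean ± SE, 2–8 experiments.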

The species named for experiment [2] is Rattus norvegicus. As to the kind of experiment: Compound was tested for [Ca2+] overload inhibitory activity in the veratridine-induced [Ca2+] overload model of rat cardiac myocytes. In kind it is functional, organism-based. The method in brief:
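Ventricular myocytes isolated from male Sprague–Dawley rats (300–500 g) by enzyme perfusion; rod-shaped cells exposed to compound 30 min, then 50 μg/mL veratridine added. Survival judged by cell shape 5 min later. Value is molar concentration inhibiting cell death by >80%; 2–8 experiments, >50 rod-shaped myocytes each.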

For experiment [3], the species on record is Oryctolagus cuniculus. Kind of experiment: in vitro inhibitory activity on soybean lipoxygenase-induced lipid peroxidations of rabbit low-density lipoprotein (LDL) at 0.5 uM dosage. In kind it is functional. The method in brief: (§1)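 Rabbit LDL (Havel method) with compound, oxidised by soybean lipoxygenase type-1S (40 μg/mL final) for 24 h at 37 °C in CO2 incubator. LDL fraction separated by gel-permeation chromatography; fluorescence read at ex 360/em 430 nm. Expressed as percent of control.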

Experiment [4] is filed under the species Oryctolagus cuniculus. As to the kind of experiment: in vitro inhibitory activity on soybean lipoxygenase-induced lipid peroxidations of rabbit low-density lipoprotein (LDL) at 5 uM dosage. In kind it is functional, organism-based. A digest of the protocol:
as §1

Experiment [5] has as its system Canis familiaris. Kind of experiment: Effect on coronary blood flow (CBF) by intravenous administration of compound in anesthetized dogs. The class given is functional, Canis lupus familiaris. The arrangement: concentration or dose not given beside the values. A digest of the protocol: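 Male beagles (9–14 kg) under pentobarbital (35 mg/kg iv, then 3–5 mg/kg/h infusion), artificially ventilated, left thoracotomy. Compound given iv via cephalic vein at […]. Coronary blood flow change expressed as maximal percent change from pre-dose value; mean ± SE from 5–6 dogs or a single experiment.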

The species named for experiment [6] is Oryctolagus cuniculus. Kind of experiment: In vitro inhibitory activity on soybean lipoxygenase-induced lipid peroxidations of rabbit low-density lipoprotein (LDL) at 0.5 uM dosage. In kind it is functional. A digest of the protocol:
as §1

For experiment [7], the species on record is Oryctolagus cuniculus. As to the kind of experiment: In vitro inhibitory activity on soybean lipoxygenase-induced lipid peroxidations of rabbit low-density lipoprotein (LDL) at 5 uM dosage. The class given is functional, organism-based. The method in brief: as §1

Bounds are passed on as bounds.

What is called IC50 is the concentration that gives 50% inhibition. As to `CN(CCCN1C(=O)CSC1c1cc(Cl)c(O)c(Cl)c1)CCOc1ccc2c(c1)OCO2` (stereo not drawn), the IC50 in experiment [1] (Rattus norvegicus, Aorta) was greater than 10000 nM.

With `CN(CCCCN1C(=O)CSC1c1cc(C(C)(C)C)c(O)c(C(C)(C)C)c1)CCOc1ccc2c(c1)OCO2` (stereo not drawn), the IC50 in experiment [1] (Rattus norvegicus, Aorta) was 210 nM; in experiment [2] (Rattus norvegicus) it was 1000 nM.

In turn, `CN(CCCN1C(=O)CSC1c1ccc(O)c(C(C)(C)C)c1)CCOc1ccc2c(c1)OCO2` (stereo not drawn) gave an IC50 in experiment [1] (Rattus norvegicus, Aorta) of 560 nM.

For `CN(CCOc1ccc2c(c1)OCO2)CCN1C(=O)CSC1c1cc(C(C)(C)C)c(O)c(C(C)(C)C)c1` (stereo not drawn), the IC50 in experiment [1] (Rattus norvegicus, Aorta) was 360 nM.

As for `CN(CCCN1C(=O)CSC1c1cc(C(C)(C)C)c(O)c(C(C)(C)C)c1)CCOc1ccc2c(c1)OCO2` (single isomer, unassigned; (+)) [listing 1 of 2 here], the LDL oxidation in experiment [3] came out at 13.5%; in experiment [4] it was 5.9%.

Take `CCN(CCCN1C(=O)CSC1c1cc(C(C)(C)C)c(O)c(C(C)(C)C)c1)CCOc1ccc2c(c1)OCO2` (stereo not drawn): the results for the LDL oxidation in experiment [3] and in experiment [4] were 16.8% and 6.4%, respectively. Further, the CBF increasing activity in experiment [5] is on record as 52%. Also, the IC50 turned out to be 63 nM in experiment [1] (Rattus norvegicus, Aorta) and 320 nM in experiment [2] (Rattus norvegicus).

Consider `COc1c(C(C)(C)C)cc(C2SCC(=O)N2CCCN(C)CCOc2ccc3c(c2)OCO3)cc1C(C)(C)C` (stereo not drawn), for which the LDL oxidation in experiment [3] was 91.6%; in experiment [4] it was 39.7%. Moreover, the IC50 in experiment [1] (Rattus norvegicus, Aorta) came out at 36 nM; in experiment [2] (Rattus norvegicus), 1000 nM.

On to `CC(C)N(CCCN1C(=O)CSC1c1cc(C(C)(C)C)c(O)c(C(C)(C)C)c1)CCOc1ccc2c(c1)OCO2` (stereo not drawn), for which the IC50 in experiment [1] (Rattus norvegicus, Aorta) turned out to be 450 nM; in experiment [2] (Rattus norvegicus), 1000 nM.

Regarding `CN(CCCOc1ccc2c(c1)OCO2)CCCN1C(=O)CSC1c1cc(C(C)(C)C)c(O)c(C(C)(C)C)c1` (stereo not drawn), the LDL oxidation is 16.4% in experiment [3] and 3.9% in experiment [4]. Besides, in experiment [5], the CBF increasing activity is reported as 23%. Moreover, the IC50 in experiment [1] (Rattus norvegicus, Aorta) was found to be 78 nM; in experiment [2] (Rattus norvegicus), 320 nM.

In experiment [4], `CN(CCCCCN1C(=O)CSC1c1cc(C(C)(C)C)c(O)c(C(C)(C)C)c1)CCOc1ccc2c(c1)OCO2` (stereo not drawn) displayed an LDL oxidation of 5.9%. In experiment [1] (Rattus norvegicus, Aorta), this compound returned an IC50 of 280 nM.

`COc1ccc([C@@H]2Sc3ccccc3N(CCN(C)C)C(=O)[C@@H]2OC(C)=O)cc1` [DILTIAZEM]: the figures for the LDL oxidation in experiment [3] and in experiment [4] were 109% and 111%, respectively. For the same compound, the CBF increasing activity in experiment [5] is 86%. Moreover, the IC50 in experiment [1] (Rattus norvegicus, Aorta) was 100 nM; in experiment [2] (Rattus norvegicus), greater than 10000 nM.

With `CN(CCCN1C(=O)CSC1c1cc(C(C)(C)C)c(O)c(C(C)(C)C)c1)CCOc1ccc2c(c1)OCO2` (single isomer, unassigned; (+)) [listing 2 of 2 here], the CBF increasing activity in experiment [5] is recorded as 16%. For the same compound, the IC50 in experiment [1] came out at 340 nM; in experiment [2], 320 nM.

As for `CN(CCCN1C(=O)CSC1c1cc(C(C)(C)C)c(O)c(C(C)(C)C)c1)CCOc1ccc2c(c1)OCO2` (single isomer, unassigned; (-)) [listing 1 of 2 here], the CBF increasing activity in experiment [5] was 117%. In addition, the IC50 amounted to 33 nM in experiment [1] and 320 nM in experiment [2].

Regarding `CC(C)(C)c1cc(C2SCC(=O)N2CCCNCCOc2ccc3c(c2)OCO3)cc(C(C)(C)C)c1O` (stereo not drawn), the IC50 in experiment [1] (Rattus norvegicus, Aorta) turned out to be 160 nM; in experiment [2] (Rattus norvegicus), 1000 nM.

Regarding `CN(CCCN1C(=O)C[S+]([O-])C1c1cc(C(C)(C)C)c(O)c(C(C)(C)C)c1)CCOc1ccc2c(c1)OCO2` (stereo not drawn), in experiment [1] (Rattus norvegicus, Aorta), the IC50 amounted to 790 nM.

As to `CN(CCCN1C(=O)CSC1c1cc(C(C)(C)C)c(O)c(C(C)(C)C)c1)CCOc1ccc2c(c1)OCO2` (stereo in doubt; 1) [listing 1 of 2 here], the LDL oxidation in experiment [6] was 12.9%; in experiment [7] it was 3%.

Turning to `CN(CCCN1C(=O)CSC1c1ccc(O)cc1)CCOc1ccc2c(c1)OCO2` (stereo not drawn), the IC50 in experiment [1] (Rattus norvegicus, Aorta) stood at 2600 nM.

Compound `Cc1cc(C2SCC(=O)N2CCCN(C)CCOc2ccc3c(c2)OCO3)c(C)c(C)c1O` (stereo not drawn) came in with an IC50 in experiment [1] (Rattus norvegicus, Aorta) of 630 nM.

With `CCc1cc(C2SCC(=O)N2CCCN(C)CCOc2ccc3c(c2)OCO3)cc(CC)c1O` (stereo not drawn), in experiment [1] (Rattus norvegicus, Aorta), the midpoint of inhibition, the IC50, lay at 320 nM.

As for `CC(C)c1cc(C2SCC(=O)N2CCCN(C)CCOc2ccc3c(c2)OCO3)cc(C(C)C)c1O` (stereo not drawn), the concentration for half-maximal inhibition (IC50) was 140 nM in experiment [1] (Rattus norvegicus, Aorta) and 320 nM in experiment [2] (Rattus norvegicus).

In the case of `Cc1cc(C(C)(C)C)c(O)c(C(C)(C)C)c1` [BUTYLATED HYDROXYTOLUENE], the IC50 in experiment [1] (Rattus norvegicus, Aorta) is 19700 nM; in experiment [2] (Rattus norvegicus), 900 nM.

As to `Cc1cc(C2SCC(=O)N2CCCN(C)CCOc2ccc3c(c2)OCO3)cc(C)c1O` (stereo not drawn), inhibition in experiment [1] (Rattus norvegicus, Aorta) was half-maximal at 2300 nM (IC50).

The compound `COc1cc(C2SCC(=O)N2CCCN(C)CCOc2ccc3c(c2)OCO3)cc(OC)c1O` (stereo not drawn) returned an IC50 in experiment [1] (Rattus norvegicus, Aorta) of 4100 nM.

`CN(CCCCOc1ccc2c(c1)OCO2)CCCN1C(=O)CSC1c1cc(C(C)(C)C)c(O)c(C(C)(C)C)c1` (stereo not drawn): the IC50 is 200 nM in experiment [1] (Rattus norvegicus, Aorta) and 320 nM in experiment [2] (Rattus norvegicus).

`CN(CCCN1C(=O)CSC1c1cc(C(C)(C)C)c(O)c(C(C)(C)C)c1)CCOc1ccc2c(c1)OCO2` (single isomer, unassigned; (-)) [listing 2 of 2 here]: the LDL oxidation in experiment [3] was 16.4%; in experiment [4] it was 3.9%.

Take `CN(CCCN1C(=S)CSC1c1cc(C(C)(C)C)c(O)c(C(C)(C)C)c1)CCOc1ccc2c(c1)OCO2` (stereo not drawn): the LDL oxidation worked out at 22.8% in experiment [3] and 11.3% in experiment [4]. In experiment [1] (Rattus norvegicus, Aorta), this compound registered an IC50 of 160 nM.

In the case of `Cc1cc(C2SCC(=O)N2CCCN(C)CCOc2ccc3c(c2)OCO3)cc(C(C)(C)C)c1O` (stereo not drawn), the half-inhibitory concentration (IC50) in experiment [1] (Rattus norvegicus, Aorta) came to 280 nM.

For `Cc1c(C)c2c(c(C)c1O)CC[C@@](C)(CCC[C@H](C)CCC[C@H](C)CCCC(C)C)O2` [ALPHA-TOCOPHEROL], the IC50 is 60200 nM in experiment [1] (Rattus norvegicus, Aorta) and 13200 nM in experiment [2] (Rattus norvegicus).

Regarding `CN(CCCN1C(=O)CSC1c1cc(C(C)(C)C)c(O)c(C(C)(C)C)c1)CCOc1ccc2c(c1)OCO2` (stereo in doubt; 1) [listing 2 of 2 here], the CBF increasing activity in experiment [5] came out at 96%. In experiment [1], this compound displayed an IC50 of 62 nM.

As for `CC(C)(C)c1cc(C2SCC(=O)N2CCCN(CCO)CCOc2ccc3c(c2)OCO3)cc(C(C)(C)C)c1O` (stereo not drawn), the IC50 in experiment [1] (Rattus norvegicus, Aorta) turned out to be 320 nM.
